Data taken from publication PMC9272583 (European Journal of Medicinal Chemistry, 2022).
Where two headings read alike, the source gives them in different places.

Key:
[1] = Parallel artificial membrane permeability assay; format: in vitro ADME; settings: PAMPA
[2] = biological target: DENV serotype 2 protease (Dengue virus type 2, UniProt P29990); assay: DENV2 reporter gene assay; format: cell-based; settings: for inhibition at 12.5 µM: HeLa, 24 h, read-out: DENV2proHeLa % (12.5 μM)
Outline: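 Stable DENV2proHeLa cells (DMEM, 10% heat-inactivated FCS, antibiotics) were seeded at 2 x 10^4 per well, dosed at once and incubated 24 h at 37 °C. Cells were lysed 15 min at room temperature, then coelenterazine (2.75 μM in PBS) was injected and luciferase read for 5 s. Triplicates; % inhibition vs untreated control. EC50 from a 4-parameter fit after background subtraction (cell-free wells).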

[3] = biological target: T1, DENV-2 protease (Dengue virus type 2, UniProt P29990); assay: Compound stability against DENV-2 protease; settings: 8 h of incubation in DENV assay buffer, HPLC
T1 sequence (P29990 1476-1653 limits assumed): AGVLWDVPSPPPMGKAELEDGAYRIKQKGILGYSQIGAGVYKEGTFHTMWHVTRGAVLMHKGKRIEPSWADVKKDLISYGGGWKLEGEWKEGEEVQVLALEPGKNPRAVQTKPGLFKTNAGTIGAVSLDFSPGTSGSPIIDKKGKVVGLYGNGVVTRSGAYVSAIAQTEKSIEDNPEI

[4] = system: DENV2proHeLa cells; assay: Cytotoxicity in DENV2proHeLa cells; format: cell-based
Outline: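 HeLa cells stably carrying the DENV2 protease reporter, kept in DMEM with 10% heat-inactivated FCS, penicillin and streptomycin. Cells were seeded at 2 x 10^4 per well and given compound dilutions straight away. Plates ran in parallel with the reporter assay for 24 h at 37 °C. Viability was read by CellTiter-Blue, with each concentration in triplicate.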

[5] = system: DENV serotype 2; settings: DENV-2 titer reduction; cited from earlier work
[6] = biological target: T2, SARS-CoV-2 M^pro (Severe acute respiratory syndrome coronavirus 2, UniProt P0DTD1); assay: SARS-CoV-2 Mpro fluorogenic; format: biochemical; settings: for time dependent inhibition: 12.5 μM; for competitive binding (Cheng-Prusoff plots): increasing substrate concentration; for inhibition at 50 µM: 0.25 h, read-out: SARS-CoV-2 M^pro % (50 μM)
[7] = biological target: T2, SARS-CoV-2 M^pro; assay: Compound stability against SARS-CoV-2 Mpro; settings: 8 h of incubation in assay buffer, HPLC
[8] = biological target: T2, SARS-CoV-2 M^pro; assay: SARS-CoV-2 Mpro mass adduct measurement; format: binding; settings: ESI-TOF, 100 μM compound
Outline: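 Test compound (100 μM) was incubated with active recombinant Mpro (3 μM; bacterially expressed, Ni-NTA then size-exclusion purified) in 50 mM Tris-HCl pH 7.4, 100 mM NaCl, 20% v/v ethylene glycol, 0.0016% Brij 58. Analysis was by LC-ESI-TOF MS on a C18 column: water/acetonitrile with 0.1% formic acid, 10→95% B over 4 min, 0.3 mL/min. Negative mode, Na-formate external calibration.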

[9] = biological target: T2, SARS-CoV-2 M^pro; assay: SARS-CoV-2 Mpro Michaelis-Menten kinetics; format: biochemical; settings: Michaelis-Menten plot
[10] = biological target: T2, SARS-CoV-2 M^pro; assay: Dilution experiment; format: biochemical; settings: preincubated 100 μM for 2 h, diluted to 3 μM
[11] = read-out: DENV2proHeLa EC50, reporter gene assay in HeLa cells

DENV serotype 2 protease, sequence (P29990 1346-1475): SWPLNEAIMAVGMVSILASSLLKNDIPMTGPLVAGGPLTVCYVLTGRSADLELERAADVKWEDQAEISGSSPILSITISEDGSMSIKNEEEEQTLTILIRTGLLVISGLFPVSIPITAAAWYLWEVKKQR
DENV serotype 2 protease, sequence (P29990 1476-2093): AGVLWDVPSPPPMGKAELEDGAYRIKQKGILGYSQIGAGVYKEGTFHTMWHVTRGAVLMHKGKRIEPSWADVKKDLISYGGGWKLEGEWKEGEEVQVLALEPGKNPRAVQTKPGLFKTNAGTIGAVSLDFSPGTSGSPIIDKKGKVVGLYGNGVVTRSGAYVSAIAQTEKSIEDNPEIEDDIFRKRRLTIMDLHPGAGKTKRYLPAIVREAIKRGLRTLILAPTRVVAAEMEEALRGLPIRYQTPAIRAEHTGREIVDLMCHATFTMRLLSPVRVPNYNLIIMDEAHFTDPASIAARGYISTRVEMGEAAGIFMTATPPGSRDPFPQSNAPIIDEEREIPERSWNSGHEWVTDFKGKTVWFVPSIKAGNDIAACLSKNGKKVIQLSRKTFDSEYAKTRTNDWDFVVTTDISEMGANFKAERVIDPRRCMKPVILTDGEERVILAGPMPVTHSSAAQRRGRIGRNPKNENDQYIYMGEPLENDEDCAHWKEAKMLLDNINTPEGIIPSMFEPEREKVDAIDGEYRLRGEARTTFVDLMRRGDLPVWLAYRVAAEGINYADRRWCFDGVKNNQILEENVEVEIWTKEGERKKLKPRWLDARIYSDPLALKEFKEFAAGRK

Structure (SMILES): O=C(Nc1ccc2c(c1)B(O)OC2)c1ccccc1OCc1ccccc1 [Compound 17, 2-(Benzyloxy)-N-(1-hydroxy-1,3-dihydrobenzo[c][1,2]oxaborol-6-yl)benzamide]
- passive membrane permeability (in words) [1]: passive permeability

Structure (SMILES): O=C(Nc1ccc2c(c1)B(O)OC2)c1cccc(OCc2ccc(Cl)cc2)c1 [Compound 32, 3-((4-Chlorobenzyl)oxy)-N-(1-hydroxy-1,3-dihydrobenzo[c][1,2]oxaborol-6-yl)benzamide]
- EC50 [2]: 2400 ± 200 nM
- inhibition at 12.5 µM [2]: 83.6 ± 1.7%
- stability against DENV-2 protease [3]: no decrease in the compound AUC

Structure (SMILES): CCCCCC(=O)NC(C(=O)NCc1ccc(NC(=N)N)cc1)c1ccc(OCc2ccccc2)cc1 (centres unmarked) [NK-189, reference compound]
- DENV2proHeLa % (12.5 μM) ([2]; inhibitor 12.5 μM, reporter gene assay in HeLa cells): 79.3 ± 9.7%
- EC50 [2, 11]: 600 ± 100 nM
- CC50 [4]: > 50000 nM
- antiviral activity of the reference substance [5]: 0.89 µM

Structure (SMILES): N=C(N)Nc1ccc2c(c1)B(O)OC2 [Compound 4, 1-(1-Hydroxy-1,3-dihydrobenzo[c][1,2]oxaborol-6-yl)guanidine]
- Hill slope of dose-response curve [6]: 1.15 ± 0.07
- passive membrane permeability (in words) [1]: no permeability

Structure (SMILES): O=C(Nc1cccc(B(O)O)c1)c1cccc(OCc2ccccc2)c1 [Compound 26, (3-(3-(Benzyloxy)benzamido)phenyl)boronic acid]
- passive membrane permeability (in words) [1]: passive permeability

Structure (SMILES): N=C(N)Nc1ccc(C(=O)Nc2ccc3c(c2)B(O)OC3)cc1 [Compound 8, 4-guanidino-N-(1-hydroxy-1,3-dihydrobenzo[c][1,2]oxaborol-6-yl)benzamide]
- Hill slope of dose-response curve [6]: 1.14 ± 0.07
- time dependent inhibition [6]: no significant increase or decrease
- competitive binding (Cheng-Prusoff plots) [6]: do not show competitive binding
- stability against SARS-CoV-2 M^pro [7]: no cleavage

Structure (SMILES): COc1cccc(COc2cccc(C(=O)Nc3ccc4c(c3)B(O)OC4)c2)c1 [Compound 30, N-(1-Hydroxy-1,3-dihydrobenzo[c][1,2]oxaborol-6-yl)-3-((3-methoxybenzyl)oxy)benzamide]
- inhibition at 50 µM [6]: 43.4 ± 9.1%
- EC50 [2]: 2900 ± 300 nM
- inhibition at 12.5 µM [2]: 80.4 ± 2%

Structure (SMILES): N#Cc1ccc(COc2cccc(C(=O)Nc3ccc4c(c3)B(O)OC4)c2)cc1 [Compound 31, 3-((4-Cyanobenzyl)oxy)-N-(1-hydroxy-1,3-dihydrobenzo[c][1,2]oxaborol-6-yl)benzamide]
- inhibition at 50 µM [6]: 31.7 ± 3.6%
- EC50 [2]: 4100 ± 200 nM
- inhibition at 12.5 µM [2]: 82.2 ± 3.7%
- passive membrane permeability (in words) [1]: passive permeability

Structure (SMILES): O=C(Nc1cccc(C(=O)Nc2ccc3c(c2)B(O)OC3)c1)c1ccccc1 [Compound 23, 3-Benzamido-N-(1-hydroxy-1,3-dihydrobenzo[c][1,2]oxaborol-6-yl)benzamide]
- stability against SARS-CoV-2 M^pro [7]: no cleavage

Structure (SMILES): Cc1cccc(COc2cccc(C(=O)Nc3ccc4c(c3)B(O)OC4)c2)c1 [Compound 29, N-(1-Hydroxy-1,3-dihydrobenzo[c][1,2]oxaborol-6-yl)-3-((3-methylbenzyl)oxy)benzamide]
- inhibition at 50 µM [6]: 45.7 ± 6.3%
- EC50 [2]: 1100 ± 100 nM
- inhibition at 12.5 µM [2]: 90 ± 0.9%

Structure (SMILES): O=C(Nc1ccc2c(c1)B(O)OC2)c1cccc(OCc2c(Cl)cccc2Cl)c1 [Compound 33, 3-((2,6-Dichlorobenzyl)oxy)-N-(1-hydroxy-1,3-dihydrobenzo[c][1,2]oxaborol-6-yl)benzamide]
- inhibition at 12.5 µM [2]: 85.6 ± 4.3%
- EC50 [2, 11]: 540 ± 50 nM
- passive membrane permeability (in words) [1]: passive permeability

Structure (SMILES): O=S(=O)(Nc1ccc2c(c1)B(O)OC2)c1ccc(Cl)cc1 [Compound 11, 4-Chloro-N-(1-hydroxy-1,3-dihydrobenzo[c][1,2]oxaborol-6-yl)benzenesulfonamide]
- passive membrane permeability (in words) [1]: passive permeability

Structure (SMILES): O=C(Nc1ccc2c(c1)B(O)OC2)c1cccc(OCC2CCCCC2)c1 [Compound 34, 3-(Cyclohexylmethoxy)-N-(1-hydroxy-1,3-dihydrobenzo[c][1,2]oxaborol-6-yl)benzamide]
- EC50 [2]: 3400 ± 500 nM

Structure (SMILES): CC(C)(C)NC(=O)N[C@H](C(=O)N1C[C@H]2[C@@H]([C@H]1C(=O)NC(CC1CCC1)C(=O)C(N)=O)C2(C)C)C(C)(C)C (some centres unmarked) [boceprevir]
- mass adducts with SARS-CoV-2 M^pro [8]: adducts were found

Structure (SMILES): O=C(Nc1ccc2c(c1)B(O)OC2)c1ccc(OCc2ccc(Cl)cc2)cc1 [Compound 20, 4-((4-Chlorobenzyl)oxy)-N-(1-hydroxy-1,3-dihydrobenzo[c][1,2]oxaborol-6-yl)benzamide]
- passive membrane permeability (in words) [1]: passive permeability
- stability against DENV-2 protease [3]: no decrease in the compound AUC

Structure (SMILES): O=C(Nc1ccc2c(c1)B(O)OC2)c1cccc(OCc2ccccc2)n1 [Compound 28, 6-(Benzyloxy)-N-(1-hydroxy-1,3-dihydrobenzo[c][1,2]oxaborol-6-yl)picolinamide]
- inhibition at 50 µM [6]: 55.5 ± 7%
- inhibition at 12.5 µM [2]: 85.2 ± 4.1%
- EC50 [2, 11]: 2500 ± 200 nM

Structure (SMILES): O=C(Nc1ccc2c(c1)B(O)OC2)c1ccc(Oc2ccccc2)cc1 [Compound 15, N-(1-Hydroxy-1,3-dihydrobenzo[c][1,2]oxaborol-6-yl)-4-phenoxybenzamide]
- passive membrane permeability (in words) [1]: passive permeability
- stability against DENV-2 protease [3]: no decrease in the compound AUC

Structure (SMILES): O=C(Nc1ccc2c(c1)B(O)OC2)c1cccc(OCc2ccccc2)c1 [Compound 18, 3-(Benzyloxy)-N-(1-hydroxy-1,3-dihydrobenzo[c][1,2]oxaborol-6-yl)benzamide]
- Hill slope of dose-response curve [6]: 1.39 ± 0.16
- time dependent inhibition [6]: no significant increase or decrease
- competitive binding (Cheng-Prusoff plots) [6]: do not show competitive binding
- passive membrane permeability (in words) [1]: passive permeability
- stability against SARS-CoV-2 M^pro [7]: no cleavage
- stability against DENV-2 protease [3]: no decrease in the compound AUC
- inhibition mode [9]: mixed inhibition mode
- reversibility of binding [10]: reversible
